The values that follow come from publication PMC4160279 (Journal of the American Chemical Society, 2014).

“And” between values parts separate entries of the source, which are not always exact repeats. Equal entries are not always repeated.

A word on the Kd: it is the constant that tells how readily two partners part at equilibrium. A high value points to a looser complex.

Assay [1] has as its system NoV VA387 P dimer. Particulars: reported values; cited from earlier work.
The next assay addresses T1, P dimer VA115 (Human calicivirus NLV/VA98115/1998, UniProt Q91H12).
T1 sequence (Q91H12 227-545): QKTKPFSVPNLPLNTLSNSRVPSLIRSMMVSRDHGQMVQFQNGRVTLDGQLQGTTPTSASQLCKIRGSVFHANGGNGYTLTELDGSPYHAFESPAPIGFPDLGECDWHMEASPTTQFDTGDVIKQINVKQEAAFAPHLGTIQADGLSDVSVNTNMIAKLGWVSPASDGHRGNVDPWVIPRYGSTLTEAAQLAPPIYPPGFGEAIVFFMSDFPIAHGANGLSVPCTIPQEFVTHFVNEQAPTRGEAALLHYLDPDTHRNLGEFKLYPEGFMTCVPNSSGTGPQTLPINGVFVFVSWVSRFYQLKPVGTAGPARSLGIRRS
As to the kind of experiment: Direct ESI-MS assay. In kind it is binding. Particulars: n = 3. A digest of the protocol: (§1)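 Recombinant P dimer (P domain residues 222–539, made in E. coli via a GST fusion system) was titrated with at least four initial oligosaccharide concentrations, in triplicate. Example mix: 12 μM dimer, 80 μM ligand, 4 μM reference protein. Bound/free abundance ratios were taken as solution ratios after nonspecific-binding correction. Ka,int was fitted assuming two independent, equivalent sites.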

In a further assay the target is P dimer VA387 (Human calicivirus NLV/VA98387/1998, UniProt Q913Z3). Briefly: Direct ESI-MS assay. The format is binding. Particulars: n = 3. A digest of the protocol:
as §1

Assay [2] deals with NoV VA387 P particle. As to the kind of experiment: CaR-ESI-MS screening assay. In kind it is binding, human NoV VA387 (GII.4). Particulars: P particle (3 μM) and 10 μM of GD1a or GD1b.
The next assay concerns NoV VA115 P dimer. As to the kind of experiment: Direct ESI-MS assay, NoV VA115 P dimer. Also noted: species or system human NoV VA115 (GI.3). Particulars: intrinsic (per binding site) association constant; aqueous ammonium acetate (200 mM), pH 7, 25 °C. A digest of the protocol: (§2)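 Recombinant P dimer, buffer-exchanged into ammonium acetate and quantified by UV, was mixed (e.g., 12 μM) with ganglioside oligosaccharide (e.g., 80 μM) and reference protein (4 μM). Nanoelectrospray in negative ion mode used capillary −0.8 kV, cone 60 V and source 60 °C. Runs covered ≥4 initial ligand concentrations in triplicate. Ka,int came from bound/free abundance ratios, corrected for nonspecific binding, with two equivalent sites.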

Assay [3] deals with NoV VA387 P dimer. Briefly: Direct ESI-MS assay, NoV VA387 P dimer. Also noted: species or system human NoV VA387 (GII.4). Particulars: intrinsic (per binding site) association constant; aqueous ammonium acetate (200 mM), pH 7, 25 °C. The essentials:
as §2

Assay [4] has as its system NoV VA387 P particle. As to the kind of experiment: Proxy protein ESI-MS method, VA387 P particle. Particulars: aqueous ammonium acetate (160 mM), pH 7, 25 °C; Gal-3C as proxy protein. The format is binding, human NoV VA387 (GII.4). A digest of the protocol:
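Gal-3C proxy (3.0 μM), ubiquitin reference (1.0 μM) and GM3 trisaccharide (40 μM) were mixed with VA387 P particle at 0–7.2 μM (0–172.8 μM monomer); the 24-mer came from E. coli. Positive-mode nanoESI. GM3-bound/free proxy ratio was measured after nonspecific-binding correction. Ka,int per site was derived from the ratio change using the known proxy association constant and binding-site concentration.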

Assay [5] has as its target recombinant fragment of the C-terminus of human galectin-3 (Gal-3C) (Homo sapiens, UniProt P17931). Briefly: ESI-MS binding of ligand to proxy protein Gal-3C. Particulars: association constant of proxy protein for the ligand.
The test system of a further assay is NoV VA387 VLP. Briefly: Proxy protein ESI-MS method, VA387 VLP. In kind it is binding, human NoV VA387 (GII.4). The following applies: aqueous ammonium acetate (160 mM), pH 7, 25 °C; Gal-3C as proxy protein. The essentials: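 VLPs were expressed from VA387 VP1 in Sf9 cells by recombinant baculovirus and purified on a sucrose gradient, then tested at 0–570 nM (0–102.6 μM monomer). Each mix held Gal-3C proxy (3.0 μM), ubiquitin reference (1.0 μM) and GM3 trisaccharide (40 μM). Positive-mode nanoESI. Ka,int per site came from the corrected proxy bound/free ratio versus VLP concentration, using the known proxy affinity.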

Sequence of P dimer VA387 (Q913Z3 222-539): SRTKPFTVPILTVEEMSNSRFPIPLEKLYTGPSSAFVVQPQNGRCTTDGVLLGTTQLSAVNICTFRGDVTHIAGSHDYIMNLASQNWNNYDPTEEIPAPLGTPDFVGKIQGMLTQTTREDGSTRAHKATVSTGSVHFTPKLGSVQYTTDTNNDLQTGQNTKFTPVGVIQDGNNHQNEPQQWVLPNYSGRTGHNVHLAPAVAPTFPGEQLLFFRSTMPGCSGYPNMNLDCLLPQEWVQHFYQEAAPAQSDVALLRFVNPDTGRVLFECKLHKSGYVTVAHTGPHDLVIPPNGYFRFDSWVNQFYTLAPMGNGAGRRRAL
Sequence of recombinant fragment of the C-terminus of human galectin-3 (Gal-3C) (P17931 118-248 limits assumed): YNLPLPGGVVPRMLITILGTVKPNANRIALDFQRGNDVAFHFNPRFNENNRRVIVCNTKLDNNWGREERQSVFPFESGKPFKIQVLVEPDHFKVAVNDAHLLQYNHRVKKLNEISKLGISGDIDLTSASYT

Turning to `CC(=O)N[C@H]1C(O)O[C@H](CO)[C@H](O)[C@@H]1O[C@@H]1O[C@H](CO)[C@H](O)[C@H](O[C@H]2O[C@H](CO)[C@H](O)[C@H](O)[C@H]2O)[C@H]1O[C@@H]1O[C@@H](C)[C@@H](O)[C@@H](O)[C@@H]1O` (some centres unmarked) [B3, B type 3 tetrasaccharide], the “intrinsic affinity (Ka,int) of HBGA ligands” value in the assay with NoV VA387 P dimer [1] is 1500 ± 150 M^–1.

Turning to `CC(=O)N[C@H]1[C@H](O[C@@H]2[C@H](O[C@]3(C(=O)O)C[C@H](O)[C@@H](NC(C)=O)[C@H]([C@H](O)[C@H](O)CO)O3)[C@@H](O)[C@H](O[C@H]3[C@H](O)[C@@H](O)C(O)O[C@@H]3CO)O[C@@H]2CO)O[C@H](CO)[C@H](O)[C@@H]1O[C@@H]1O[C@H](CO)[C@H](O)[C@H](O[C@]2(C(=O)O)C[C@H](O)[C@@H](NC(C)=O)[C@H]([C@H](O)[C@H](O)CO)O2)[C@H]1O` (some centres unmarked) [GD1a, GD1a ganglioside oligosaccharide (Neu5Aca2-3Galb1-3GalNAcb1-4(Neu5Aca2-3)Galb1-4Glc)], the Kd at P dimer VA115 is 3120 µM; on P dimer VA387, more than 10000 µM.

Regarding `CC(=O)N[C@H]1[C@H](O[C@@H]2[C@H](O[C@]3(C(=O)O)C[C@H](O)[C@@H](NC(C)=O)[C@H]([C@H](O)[C@H](O)CO)O3)[C@@H](O)[C@H](O[C@H]3[C@H](O)[C@@H](O)C(O)O[C@@H]3CO)O[C@@H]2CO)O[C@H](CO)[C@H](O)[C@@H]1O[C@@H]1O[C@H](CO)[C@H](O)[C@H](O[C@]2(C(=O)O)C[C@H](O)[C@@H](NC(C)=O)[C@H]([C@H](O)[C@H](O)CO)O2)[C@H]1O` (some centres unmarked) [GD1a], the “binding to P particle, ligand tested alone” value in the assay with NoV VA387 P particle [2] is recorded as “binds”. In the assay on NoV VA115 P dimer, the “Ka,int P dimer VA115” value came out at 320 ± 90 M^–1. Also, the “Ka,int P dimer VA387” value in the assay with NoV VA387 P dimer [3] was less than 100 M^–1.

As for `CC(=O)N[C@H]1[C@H](O[C@@H]2[C@H](O[C@]3(C(=O)O)C[C@H](O)[C@@H](NC(C)=O)[C@H]([C@H](O)[C@@H](CO)O[C@]4(C(=O)O)C[C@H](O)[C@@H](NC(C)=O)[C@H]([C@H](O)[C@H](O)CO)O4)O3)[C@@H](O)[C@H](O[C@H]3[C@H](O)[C@@H](O)C(O)O[C@@H]3CO)O[C@@H]2CO)O[C@H](CO)[C@H](O)[C@@H]1O` (some centres unmarked) [GD2, GD2 ganglioside oligosaccharide (GalNAcb1-4(Neu5Aca2-8Neu5Aca2-3)Galb1-4Glc)], the Kd on P dimer VA115 was 1430 µM; at P dimer VA387, 6670 µM.

As to `CC(=O)N[C@H]1[C@H]([C@H](O)[C@H](O)CO)O[C@@](O[C@H](CO)[C@@H](O)[C@@H]2O[C@@](O[C@H]3[C@@H](O)[C@@H](CO)O[C@@H](O[C@H]4[C@H](O)[C@@H](O)C(O)O[C@@H]4CO)[C@@H]3O)(C(=O)O)C[C@H](O)[C@H]2NC(C)=O)(C(=O)O)C[C@@H]1O` (some centres unmarked) [GD3, GD3 ganglioside oligosaccharide (Neu5Aca2-8Neu5Aca2-3Galb1-4Glc)], the Kd is 2380 µM on P dimer VA115 and 2940 µM at P dimer VA387.

As to `CC(=O)N[C@H]1[C@H](O[C@@H]2[C@H](O[C@]3(C(=O)O)C[C@H](O)[C@@H](NC(C)=O)[C@H]([C@H](O)[C@H](O)CO)O3)[C@@H](O)[C@H](O[C@H]3[C@H](O)[C@@H](O)C(O)O[C@@H]3CO)O[C@@H]2CO)O[C@H](CO)[C@H](O)[C@@H]1O[C@@H]1O[C@H](CO)[C@H](O)[C@H](O)[C@H]1O` (some centres unmarked) [GM1a, GM1a ganglioside oligosaccharide (Galb1-3GalNAcb1-4(Neu5Aca2-3)Galb1-4Glc)], the Kd was 2500 µM on P dimer VA115 and 2860 µM on P dimer VA387.

On to `CC(=O)N[C@H]1[C@H](O[C@@H]2[C@H](O)[C@@H](O)[C@H](O[C@H]3[C@H](O)[C@@H](O)C(O)O[C@@H]3CO)O[C@@H]2CO)O[C@H](CO)[C@H](O)[C@@H]1O[C@@H]1O[C@H](CO)[C@H](O)[C@H](O[C@]2(C(=O)O)C[C@H](O)[C@@H](NC(C)=O)[C@H]([C@H](O)[C@H](O)CO)O2)[C@H]1O` (some centres unmarked) [GM1b, GM1b ganglioside oligosaccharide (Neu5Aca2-3Galb1-3GalNAcb1-4Galb1-4Glc)], for which the dissociation constant Kd at P dimer VA115 is 2080 µM; on P dimer VA387, 5560 µM.

As to `CC(=O)N[C@H]1[C@H](O[C@@H]2[C@H](O[C@]3(C(=O)O)C[C@H](O)[C@@H](NC(C)=O)[C@H]([C@H](O)[C@H](O)CO)O3)[C@@H](O)[C@H](O[C@H]3[C@H](O)[C@@H](O)C(O)O[C@@H]3CO)O[C@@H]2CO)O[C@H](CO)[C@H](O)[C@@H]1O` (some centres unmarked) [GM2, GM2 ganglioside oligosaccharide (GalNAcb1-4(Neu5Aca2-3)Galb1-4Glc)], the values for the Kd on P dimer VA115 and on P dimer VA387 were 1430 µM and 2780 µM, respectively.

Regarding `CC(=O)N[C@H]1[C@H]([C@H](O)[C@H](O)CO)O[C@@](O[C@H]2[C@@H](O)[C@@H](CO)O[C@@H](O[C@H]3[C@H](O)[C@@H](O)C(O)O[C@@H]3CO)[C@@H]2O)(C(=O)O)C[C@@H]1O` (some centres unmarked) [GM3, GM3 ganglioside oligosaccharide (GM3 trisaccharide, Neu5Aca2-3Galb1-4Glc)], the values for the Kd at P dimer VA115 and at P dimer VA387 were 769 µM and 667 µM, respectively.

As to `CC(=O)N[C@H]1[C@H]([C@H](O)[C@H](O)CO)O[C@@](O[C@H]2[C@@H](O)[C@@H](CO)O[C@@H](O[C@H]3[C@H](O)[C@@H](O)C(O)O[C@@H]3CO)[C@@H]2O)(C(=O)O)C[C@@H]1O` (some centres unmarked) [GM3], the “Ka,int P dimer VA115” value in the assay on NoV VA115 P dimer came to 1300 ± 130 M^–1. In the assay on NoV VA387 P particle [4], the “affinity (Ka,int) for VA387 P particle” value was found to be 2600 ± 200 M^–1. Further, in assay [5], the “affinity for Gal-3C” value is given as “(1.20 ± 0.02) × 10^4 M^–1”. The “affinity (Ka,int) for VA387 VLP” value in the assay with NoV VA387 VLP is listed as 5500 ± 600 M^–1. In the assay with NoV VA387 P dimer [3], the “Ka,int P dimer VA387” value was 1500 M^–1 and 1500 ± 150 M^–1.

`CC(=O)N[C@H]1[C@H](O[C@@H]2[C@H](O[C@]3(C(=O)O)C[C@H](O)[C@@H](NC(C)=O)[C@H]([C@H](O)[C@@H](CO)O[C@]4(C(=O)O)C[C@H](O)[C@@H](NC(C)=O)[C@H]([C@H](O)[C@@H](CO)O[C@]5(C(=O)O)C[C@H](O)[C@@H](NC(C)=O)[C@H]([C@H](O)[C@H](O)CO)O5)O4)O3)[C@@H](O)[C@H](O[C@H]3[C@H](O)[C@@H](O)C(O)O[C@@H]3CO)O[C@@H]2CO)O[C@H](CO)[C@H](O)[C@@H]1O[C@@H]1O[C@H](CO)[C@H](O)[C@H](O)[C@H]1O` (some centres unmarked) [GT1c, GT1c ganglioside oligosaccharide (Galb1-3GalNAcb1-4(Neu5Aca2-8Neu5Aca2-8Neu5Aca2-3)Galb1-4Glc)]: the “Ka,int” value on P dimer VA115 was 260 ± 110 M⁻¹; at P dimer VA387, less than 100 M⁻¹.

Turning to `CC(=O)NC1C(OC2C(CO)OC(OC3C(CO)OC(O)C(O)C3O)C(O)C2OC2(C(=O)O)CC(O)C(NC(C)=O)C(C(O)C(CO)OC3(C(=O)O)CC(O)C(NC(C)=O)C(C(O)C(CO)OC4(C(=O)O)CC(O)C(NC(C)=O)C(C(O)C(O)CO)O4)O3)O2)OC(CO)C(O)C1O` (centres unmarked) [GT2, GT2 ganglioside oligosaccharide (GalNAcb1-4(Neu5Aca2-8Neu5Aca2-8Neu5Aca2-3)Galb1-4Glc)], the Kd at P dimer VA115 is 4350 µM; at P dimer VA387, more than 10000 µM.

Take `CC(=O)NC1C(O)CC(OC2C(O)C(OC3C(CO)OC(O)C(O)C3O)OC(CO)C2OC2OC(CO)C(O)C(OC3OC(CO)C(O)C(O)C3OC3OC(C)C(O)C(O)C3O)C2NC(C)=O)(C(=O)O)OC1C(O)C(O)CO` (centres unmarked) [fucosyl-GM1, fucosyl-GM1 ganglioside oligosaccharide (Fuc-GM1; Fuca1-2Galb1-3GalNAcb1-4(Neu5Aca2-3)Galb1-4Glc)]: the Kd was 1670 µM at P dimer VA115 and 2170 µM on P dimer VA387.
